Tests used:
[1] = organism: Rattus norvegicus; test: Capacity to increase [Ca2+] entry into the vascular smooth muscle was evaluated on rat aorta strips partially depolarized with 10 mM K+ relative to 50 mM KCl; type: functional, Muscle tissue
How it was run: (§1)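 Thoracic aorta cut helically, endothelium removed, three strips per vessel, 0.7 g tension, isotonic recording. Equilibrated 1 h, then depolarized twice with 50 mM KCl at 60 min intervals. Cumulative contraction curves run in 10 mM KCl, protected from light. EC50 is the mean of 5-7 determinations.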

[2] = organism: Rattus norvegicus; test: Positive inotropic activity on rat papillary muscle electrically stimulated by unipolar square wave pulses; type: functional; conditions: Muscle tissue
How it was run: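 Electrically driven rat papillary muscle, 90 min equilibration. Cumulative curves in half-log steps, each step after a plateau, in the presence of 1 µM propranolol and 0.1 µM prazosin added 15 min beforehand. One curve per tissue. EC50 is the mean of 5-7 determinations.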

[3] = organism: Rattus norvegicus; test: Capacity to increase [Ca2+] entry into the vascular smooth muscle was evaluated on rat aorta strips partially depolarized with 10 mM K; type: functional; conditions: Muscle tissue; how it was run: as §1
[4] = molecular target: T1, Voltage-gated L-type calcium channel (Rattus norvegicus, UniProt P22002+Q02485+P27732); test: Agonistic potency, mean percentage of increased Ba2+ currents at -20 mV; Range = 200-240%; type: functional
How it was run: (§2)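 Whole-cell patch clamp on cultured rat insulinoma RINm5F cells at 22 °C. External solution (mM): 125 NaCl, 10 BaCl2, 1 MgCl, 10 HEPES pH 7.3, 300 nM TTX. Internal solution CsCl/TEACl/EGTA-based with ATP and GTP. Held at -60 mV, stepped to -20 mV, returned to -40 mV. Compounds at 3 µM by fast superfusion. Result is % increase of L-type Ba2+ current, after subtracting the current insensitive to 3 µM nifedipine; 5-22 cells.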

[5] = organism: Rattus norvegicus; test: Capacity to increase [Ca2+] entry into the vascular smooth muscle was evaluated on rat aorta strips partially depolarized with 10 mM K+ relative to 50 mM KCl in the presence of 1 uM ODQ.; type: functional, Muscle tissue
How it was run: (§3)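 Endothelium-denuded rat thoracic aorta strips under 0.7 g tension, precontracted twice with 50 mM KCl. Cumulative contraction curves in 10 mM KCl, in light-protected conditions, with 1 µM ODQ added at least 15 min before the first agonist concentration. EC50 is the mean of 5-7 determinations.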

[6] = organism: Rattus norvegicus; test: Capacity to increase [Ca2+] entry into the vascular smooth muscle was evaluated on rat aorta strips partially depolarized with 10 mM K+ in the presence of 1 uM ODQ.; type: functional; conditions: Muscle tissue; how it was run: as §3
[7] = organism: Rattus norvegicus; test: Positive inotropic activity on rat papillary muscle electrically stimulated by unipolar square wave pulses in the presence of 1 uM ODQ.; type: functional; conditions: Muscle tissue
How it was run: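 Electrically stimulated rat papillary muscle with 1 µM propranolol and 0.1 µM prazosin, plus 1 µM ODQ added at least 15 min before the first dose. Cumulative half-log concentration-response curve, one per tissue, after 90 min equilibration. EC50 is the mean of 5-7 determinations.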

[8] = molecular target: T1, Voltage-gated L-type calcium channel; test: Effect on L-type [Ca2+] channels of rat RIN-m5F insulinoma cells in 10 mM Ba2+, -60 mV holding potential at 3 uM, -20 mV; type: functional; how it was run: as §2
[9] = organism: Rattus norvegicus; test: Capacity to increase [Ca2+] entry into the vascular smooth muscle was evaluated on rat aorta strips partially depolarized with 10 mM K+; No effect; type: functional, Muscle tissue; how it was run: as §1

Structure (SMILES) | EC50 [2] [nM] | EC50 [3] [nM] | Agonistic potency [4] [%] | EC50 [6] [nM] | EC50 [7] [nM] | Increase [8] [%] | EC50 [9] | Max [1] [%] | Max [5] [%]
CO/C(O)=C1/C(C)=NC(C)=C([N+](=O)[O-])C1c1ccccc1OCc1no[n+]([O-])c1C (stereo unspecified) | 1200 | 100 | < 240 | 110 | 1300 |  |  | 80 | 83
CO/C(O)=C1/C(C)=NC(C)=C([N+](=O)[O-])C1c1ccccc1OCc1no[n+]([O-])c1C#N (stereo unspecified) | 5200 |  | < 240 | 210 | 5000 |  | Not Active | 0 | 29

Continued by falling EC50 [2], values first:

EC50 [2] [nM] | EC50 [3] [nM] | Agonistic potency [4] [%] | EC50 [6] [nM] | EC50 [7] [nM] | Increase [8] [%] | EC50 [9] | Structure (SMILES) | Max [1] [%] | Max [5] [%]
1500 | 120 | < 240 |  |  |  |  | CO/C(O)=C1/C(C)=NC(C)=C([N+](=O)[O-])C1c1ccccc1OCc1nonc1C#N (stereo unspecified) | 62 | 
820 | 57 | < 240 |  |  |  |  | CO/C(O)=C1/C(C)=NC(C)=C([N+](=O)[O-])C1c1ccccc1OCc1nonc1C (stereo unspecified) | 85 | 
170 | 18 |  |  |  | 320 |  | COC(=O)C1=C(C)NC(C)=C([N+](=O)[O-])C1c1ccccc1C(F)(F)F (stereo unspecified) | 84 | 
